The text below walks through data of publication PMC10500653 (ACS Omega, 2023).

One data set deals with FGFR1 tyrosine kinase (Homo sapiens, UniProt P11362). As to the kind of experiment: ADP-Glo kinase assay, FGFR1. The note with it: for inhibition at 1 µM: read-out: % inhibition of FGFR1. The class given is biochemical. On the technique in general: ADP-Glo first removes unused ATP, then detects ADP through luciferase.
Data set [1] has as its system A549 lung carcinoma cell line. As to the kind of experiment: Cytotoxicity assay. The class given is cell-based, human. The note with it: for IC50: Homo sapiens, A549, 48 h. The procedure, abridged:
(§1)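 Cells were pre-plated in medium, then an equal volume of medium holding serial dilutions of the test compound was added to reach the final concentrations. Controls were DMSO (negative) and etoposide and/or doxorubicin (positive). Plates were incubated a further 48 h and surviving cells were counted by MTT. IC50 is the concentration giving 50% growth inhibition relative to the DMSO control.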

Data set [2] relates to T47D hormone-dependent breast cancer. The data set can be described thus: Cytotoxicity assay. Particulars: Homo sapiens, 48 h, read-out: Cytotoxic activity IC50, T47D. It is filed as cell-based. In short, it runs like this: as §1
Data set [3] relates to HepG2 hepatocellular carcinoma cell line. As to the kind of experiment: Cytotoxicity assay. The note with it: for IC50: Homo sapiens, HepG2, 48 h; for Cytotoxic activity IC50, HepG2: 48 h, MTT. The class given is cell-based, human. The procedure, abridged:
as §1

In data set [4] the test system is MOLT-3 lymphoblastic leukemia cell line. The data set can be described thus: Cytotoxicity assay. The class given is cell-based. Particulars: Homo sapiens, MOLT-3, 48 h, read-out: Cytotoxic activity IC50, MOLT-3. The procedure, abridged: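 MOLT-3 cells received an equal volume of additional medium with serial dilutions of the test compound to reach the final concentrations. DMSO served as the negative control and etoposide and/or doxorubicin as the positive control. After a further 48 h incubation, surviving cells were counted by XTT. IC50 is the concentration inhibiting growth by 50% versus the DMSO control.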

The subject of data set [5] is HuCCA-1 cholangiocarcinoma cell line. The data set can be described thus: Cytotoxicity assay. It is filed as cell-based. Particulars: Homo sapiens, HuCC-A1, 48 h, read-out: Cytotoxic activity IC50, HuCCA-1. The procedure, abridged:
as §1

The test system of data set [6] is MDA-MB-231 hormone-independent breast cancer. The data set can be described thus: Cytotoxicity assay. It is filed as cell-based. The note with it: Homo sapiens, MDA-MB-231, 48 h, read-out: Cytotoxic activity IC50, MDA-MB-231. The procedure, abridged: as §1
A short description of a further data set: Cytotoxicity assay. The class given is cell-based. The note with it: human, MRC-5 normal embryonic lung cells. The procedure, abridged:
as §1

Setting [7] is: read-out: Cytotoxic activity IC50, A549.
[8] abbreviates: read-out: Cytotoxic activity IC50, HepG2.
Setting [9] is: read-out: Cytotoxic activity, HepG2 (class NC).

Read-outs that look alike come from different tables or passages of the source.

Sequence of FGFR1 tyrosine kinase (P11362 22-822): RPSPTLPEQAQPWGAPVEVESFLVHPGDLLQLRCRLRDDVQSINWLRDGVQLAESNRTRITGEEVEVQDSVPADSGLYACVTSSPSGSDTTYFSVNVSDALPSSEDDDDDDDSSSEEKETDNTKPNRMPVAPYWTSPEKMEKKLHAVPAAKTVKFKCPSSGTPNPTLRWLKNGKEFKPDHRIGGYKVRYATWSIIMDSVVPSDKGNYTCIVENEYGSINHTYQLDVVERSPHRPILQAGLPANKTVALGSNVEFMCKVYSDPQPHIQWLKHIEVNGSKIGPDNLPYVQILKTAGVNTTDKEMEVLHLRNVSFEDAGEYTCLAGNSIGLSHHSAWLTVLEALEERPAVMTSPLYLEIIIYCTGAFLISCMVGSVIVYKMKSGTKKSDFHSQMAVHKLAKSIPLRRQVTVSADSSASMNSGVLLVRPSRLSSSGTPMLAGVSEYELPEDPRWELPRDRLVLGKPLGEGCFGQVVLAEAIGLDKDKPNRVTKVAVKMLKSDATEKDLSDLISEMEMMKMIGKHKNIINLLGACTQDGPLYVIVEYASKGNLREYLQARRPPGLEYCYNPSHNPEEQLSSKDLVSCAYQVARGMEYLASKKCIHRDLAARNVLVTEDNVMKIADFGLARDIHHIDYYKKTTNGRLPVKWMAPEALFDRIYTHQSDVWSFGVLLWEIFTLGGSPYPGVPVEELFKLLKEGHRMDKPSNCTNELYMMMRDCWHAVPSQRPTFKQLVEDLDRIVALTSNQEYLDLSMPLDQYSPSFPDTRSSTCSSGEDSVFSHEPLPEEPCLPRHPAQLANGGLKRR

For `COc1cc(/C=C/C(=O)c2ccc(NC3=C(Cl)C(=O)c4ccccc4C3=O)cc2)cc(OC)c1OC` [Compound 8, (E)-2-Chloro-3-((4-(3-(3,4,5-trimethoxyphenyl)acryloyl)phenyl)amino)naphthalene-1,4-dione], the IC50 against FGFR1 tyrosine kinase amounted to 1.69 ± 0.71 nM; in data set [1] (setting [7]), 25800 ± 3550 nM; in data set [2] it was 1610 ± 70 nM; in data set [3] (setting [8]), 10870 ± 10 nM; in data set [4], 810 ± 20 nM; in data set [5], 4720 ± 330 nM. For the same compound, the IC50 in data set [6] came out at 1090 ± 20 nM. The IC50 at 48 h in the data set “Cytotoxicity assay” was 2920 ± 360 nM.

On to `COc1ccc(/C=C/C(=O)c2ccc(NC3=C(Cl)C(=O)c4ccccc4C3=O)cc2)cc1O` [Compound 9, (E)-2-Chloro-3-((4-(3-(3-hydroxy-4-methoxyphenyl)acryloyl)phenyl)amino)naphthalene-1,4-dione], for which the IC50 against FGFR1 tyrosine kinase is 0.5 ± 0.04 nM; in data set [1] (read-out: Cytotoxic activity, A549 (class NC)) it was > 50 µg/mL; in data set [2], 24000 ± 1610 nM; in data set [3] (setting [9]), > 50 µg/mL; in data set [4], 830 ± 10 nM; in data set [5], 6850 ± 1200 nM. Further, the IC50 in data set [6] stood at 6810 ± 520 nM. The “Cytotoxic activity IC50, A549” value in data set [1] (A549, 48 h, MTT) was “inactive”. In data set [3], the “Cytotoxic activity IC50, HepG2” value was “inactive”. Also, the IC50 at 48 h in “Cytotoxicity assay” was found to be 14940 ± 90 nM.

For the compound `COc1cccc2c1C(=O)c1c(O)c3c(c(O)c1C2=O)C[C@@](O)(C(=O)CO)C[C@@H]3O[C@H]1C[C@H](N)[C@H](O)[C@H](C)O1` [doxorubicin, reference compound], the IC50 in data set [1] (setting [7]) came out at 370 ± 20 nM; in data set [2], 840 ± 10 nM; in data set [3] (setting [8]), 570 ± 50 nM; in data set [5], 420 ± 20 nM; in data set [6], 1840 ± 130 nM. The compound also gave an IC50 at 48 h in the data set “Cytotoxicity assay” of 2790 ± 110 nM.

Regarding `COc1cc([C@@H]2c3cc4c(cc3[C@@H](O[C@@H]3O[C@@H]5CO[C@@H](C)O[C@H]5[C@H](O)[C@H]3O)[C@H]3COC(=O)[C@H]23)OCO4)cc(OC)c1O` [etoposide, reference compound], the IC50 turned out to be 33980 ± 10 nM in data set [3] (setting [8]) and 41 ± 3 nM in data set [4].

One may read the inhibition as the share of the control response that was lost under treatment. On to `COc1cc(/C=C/C(=O)c2cccc(NC3=C(Cl)C(=O)c4ccccc4C3=O)c2)cc(OC)c1O` [Compound 4, (E)-2-Chloro-3-((3-(3-(4-hydroxy-3,5-dimethoxyphenyl)acryloyl)phenyl)amino)naphthalene-1,4-dione], for which the IC50 against FGFR1 tyrosine kinase was found to be 0.96 ± 0.05 nM; in data set [1] (setting [7]), 25000 ± 4220 nM; in data set [2], 2120 ± 110 nM; in data set [3] (setting [8]), 12800 ± 420 nM; in data set [4] it was 1100 ± 140 nM; in data set [5], 7060 ± 1360 nM. Besides, the IC50 in data set [6] is 1430 ± 110 nM. The inhibition at 1 µM at FGFR1 tyrosine kinase is > 70%. The IC50 at 48 h in the data set “Cytotoxicity assay” turned out to be 2900 ± 480 nM.

`COc1ccc(/C=C/C(=O)c2ccc(NC3=C(Cl)C(=O)c4ccccc4C3=O)cc2)cc1OC` [Compound 7, (E)-2-Chloro-3-((4-(3-(3,4-dimethoxyphenyl)acryloyl)phenyl)amino)naphthalene-1,4-dione]: the IC50 against FGFR1 tyrosine kinase is 0.85 ± 0.08 nM; in data set [1] (setting [7]) it was 62060 ± 140 nM; in data set [2], 1860 ± 60 nM; in data set [3] (setting [9]) it was > 50 µg/mL; in data set [4], 1270 ± 120 nM; in data set [5], 7320 ± 370 nM. In addition, the IC50 in data set [6] is 1160 ± 30 nM. In addition, the inhibition at 1 µM on FGFR1 tyrosine kinase was > 70%. Moreover, the “Cytotoxic activity IC50, HepG2” value in data set [3] was “inactive”. For the same compound, the IC50 at 48 h in the data set “Cytotoxicity assay” was found to be 2930 ± 160 nM.

In the case of `COc1cc(/C=C/C(=O)c2cccc(NC3=C(Cl)C(=O)c4ccccc4C3=O)c2)cc(OC)c1OC` [Compound 3, (E)-2-Chloro-3-((3-(3-(3,4,5-trimethoxyphenyl)acryloyl)phenyl)amino)naphthalene-1,4-dione], the IC50 in data set [1] (setting [7]) worked out at 51600 ± 10300 nM; in data set [2], 1150 ± 80 nM; in data set [3] (setting [8]) it was 16900 ± 740 nM; in data set [4] it was 990 ± 120 nM; in data set [5], 4720 ± 480 nM; in data set [6], 1050 ± 40 nM. In “Cytotoxicity assay”, this compound had an IC50 at 48 h of 2520 ± 260 nM.

Take `COc1cccc(/C=C/C(=O)c2cccc(NC3=C(Cl)C(=O)c4ccccc4C3=O)c2)c1OC` [Compound 1, (E)-2-Chloro-3-((3-(3-(2,3-dimethoxyphenyl)acryloyl)phenyl)amino)naphthalene-1,4-dione]: the IC50 at FGFR1 tyrosine kinase was determined as 0.91 ± 0.08 nM; in data set [1] (setting [7]), 6120 ± 1560 nM; in data set [2] it was 1810 ± 40 nM; in data set [3] (setting [8]) it was 5130 ± 150 nM; in data set [4], 1240 ± 30 nM; in data set [5], 1160 ± 400 nM. In addition, the IC50 in data set [6] came to 1080 ± 120 nM. Besides, the inhibition at 1 µM at FGFR1 tyrosine kinase was > 70%. In “Cytotoxicity assay”, this compound gave an IC50 at 48 h of 4960 ± 140 nM.

Consider `O=C(/C=C/c1ccc(O)cc1)c1cccc(NC2=C(Cl)C(=O)c3ccccc3C2=O)c1` [Compound 5, (E)-2-Chloro-3-((3-(3-(4-hydroxyphenyl)acryloyl)phenyl)amino)naphthalene-1,4-dione], for which the IC50 at FGFR1 tyrosine kinase was 0.33 ± 0.01 nM; in data set [1] (setting [7]), 31900 ± 3710 nM; in data set [2], 5750 nM; in data set [3] (setting [8]), 13070 ± 120 nM; in data set [4], 2190 ± 260 nM; in data set [5], 5650 ± 80 nM. The IC50 in data set [6] came out at 3330 ± 80 nM. On FGFR1 tyrosine kinase, the inhibition at 1 µM was > 70%. The compound further had an IC50 at 48 h in “Cytotoxicity assay” of 11000 ± 990 nM.

Turning to `COc1cccc(/C=C/C(=O)c2ccc(NC3=C(Cl)C(=O)c4ccccc4C3=O)cc2)c1` [Compound 6, (E)-2-Chloro-3-((4-(3-(3-methoxyphenyl)acryloyl)phenyl)amino)naphthalene-1,4-dione], the IC50 was determined as 13500 ± 1490 nM in data set [1] (setting [7]); 2100 ± 120 nM in data set [2]; 6880 ± 2720 nM in data set [3] (setting [8]); 1780 ± 60 nM in data set [4]; 11100 ± 370 nM in data set [5]; 1310 ± 30 nM in data set [6]. For the same compound, the IC50 at 48 h in “Cytotoxicity assay” turned out to be 2690 ± 150 nM.

As for `COc1ccc(/C=C/C(=O)c2cccc(NC3=C(Cl)C(=O)c4ccccc4C3=O)c2)c(OC)c1OC` [Compound 2, (E)-2-Chloro-3-((3-(3-(2,3,4-trimethoxyphenyl)acryloyl)phenyl)amino)naphthalene-1,4-dione], the IC50 at FGFR1 tyrosine kinase was determined as 1.5 ± 0.28 nM; in data set [1] (setting [7]), 33500 ± 170 nM; in data set [2], 2320 ± 80 nM; in data set [3] (setting [8]), 16300 ± 440 nM; in data set [4], 1810 ± 50 nM; in data set [5], 8870 ± 1030 nM. Besides, in data set [6], the IC50 is 1790 ± 120 nM. For the same compound, on FGFR1 tyrosine kinase, the inhibition at 1 µM was > 70%. In “Cytotoxicity assay”, this compound yielded an IC50 at 48 h of 2600 ± 40 nM.

On to `O=C(/C=C/c1ccc(O)cc1)c1ccc(NC2=C(Cl)C(=O)c3ccccc3C2=O)cc1` [Compound 10, (E)-2-Chloro-3-((4-(3-(4-hydroxyphenyl)acryloyl)phenyl)amino)naphthalene-1,4-dione], for which the IC50 turned out to be 3.13 ± 0.67 nM at FGFR1 tyrosine kinase; 44200 ± 4060 nM in data set [1] (setting [7]); 3210 ± 60 nM in data set [2]; 57500 ± 1280 nM in data set [3] (setting [8]); 2350 ± 390 nM in data set [4]; 7700 ± 2850 nM in data set [5]. Moreover, the IC50 in data set [6] turned out to be 1370 ± 70 nM. The inhibition at 1 µM on FGFR1 tyrosine kinase is > 70%. Moreover, the IC50 at 48 h in the data set “Cytotoxicity assay” worked out at 8310 ± 3300 nM.
